Activity data for three compounds are collected here from ChEMBL document CHEMBL1145471, “Small molecule regulators of autophagy identified by an image-based high-throughput screen” (Proc Natl Acad Sci U S A, 2007).

Holding throughout (format): functional
Experiment [1] relates to H4. The experiment in a line: Effect on FYVE-RFP+ vesicle intensity per cell in human H4 cells after 8 hrs relative to control. Further details: concentration or dose not given beside the values. The method in brief:
(§1)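 H4 cells stably expressing FYVE-RFP (H4-FYVE), grown in DMEM with 10% FBS, penicillin/streptomycin and 2 mM L-glutamine at 37°C, 5% CO2, seeded in 96-well plates and exposed to compound. Fixed in 4% paraformaldehyde, nuclei stained with 3 μg/ml DAPI, FYVE-RFP+ vesicles quantified by high-throughput fluorescence microscopy against DMSO control. Triplicate wells, mean ± SD.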

Experiment [2] relates to H4. The experiment in a line: Effect on FYVE-RFP+ vesicle intensity per cell in human H4 cells after 2 hrs relative to control. Further details: concentration or dose not given beside the values. The procedure, abridged:
as §1

The test system of experiment [3] is H4. The experiment in a line: Increase in light chain 3-GFP+ autophagosome vesicle number per cell in human H4 cells at 7.2 uM after 24 hrs by high throughput fluorescence microscopy relative to control. The method in brief: (§2)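 H4 cells stably expressing LC3-GFP were grown in DMEM with 10% FBS and 2 mM L-glutamine at 37°C, 5% CO2. They were exposed to each compound for 24 h, with DMSO as negative and rapamycin as positive control. Cells were then fixed in 4% paraformaldehyde and stained with 3 μg/ml DAPI. High-throughput fluorescence imaging scored LC3-GFP spot number, size and intensity, expressed relative to DMSO. Mean ± SD of triplicates; experiments repeated three times.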

Experiment [4] deals with H4. Nature of the experiment: Increase in light chain 3-GFP+ autophagosome vesicle area per cell in human H4 cells at 7.2 uM after 24 hrs by high throughput fluorescence microscopy relative to control. The method in brief: (§3)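 H4 cells stably expressing LC3-GFP, seeded in 96-well plates and exposed to compound for 24 h; screening concentrations were 3–12 μM, with rapamycin 0.22 μM and bafilomycin A1 0.40 μM. Cells fixed in 4% paraformaldehyde and stained with 3 μg/ml DAPI. Number, size and intensity of LC3-GFP spots measured by high-throughput fluorescence microscopy and expressed as percent of DMSO-treated wells. Rapamycin was the positive control. Triplicate wells, mean ± SD; experiments repeated three times.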

Experiment [5] has as its system H4. The experiment in a line: Induction of light chain 3-GFP level in human H4 cells at 7.2 uM after 24 hrs by high throughput fluorescence microscopy relative to control. The procedure, abridged: (§4)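 H4 cells stably expressing LC3-GFP, grown in DMEM with 10% FBS, penicillin/streptomycin and 2 mM L-glutamine at 37°C, 5% CO2. Cells were seeded in 96-well plates and exposed to library compounds at 3–12 μM for 24 h, then fixed in 4% paraformaldehyde and stained with 3 μg/ml DAPI. LC3-GFP spot number, size and intensity were measured by high-throughput fluorescence microscopy and expressed relative to DMSO. Triplicates, mean ± SD.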

Experiment [6] deals with H4. Nature of the experiment: Increase in long-lived protein degradation in human H4 cells after 1 hr relative to control. Further details: concentration or dose not given beside the values.
In experiment [7] the test system is H4. The experiment in a line: Increase in long-lived protein degradation in human H4 cells after 2 hrs relative to control. On the set-up: concentration or dose not given beside the values.
For experiment [8], the system named is H4. The experiment in a line: Effect on FYVE-RFP+ vesicle intensity per cell in human H4 cells after 4 hrs relative to control. On the set-up: concentration or dose not given beside the values. The method in brief: as §1
The test system of experiment [9] is H4. The experiment in a line: Increase in long-lived protein degradation in human H4 cells after 4 hrs relative to control. Further details: concentration or dose not given beside the values.
The subject of experiment [10] is H4. The experiment in a line: Increase in long-lived protein degradation in human H4 cells after 24 hrs relative to control. On the set-up: concentration or dose not given beside the values.
The subject of experiment [11] is H4. Nature of the experiment: Increase in light chain 3-GFP+ autophagosome vesicle intensity per cell in human H4 cells at 7.2 uM after 24 hrs by high throughput fluorescence microscopy relative to control. The method in brief:
as §2

For experiment [12], the system named is H4. Nature of the experiment: Induction of light chain 3-GFP level in human H4 cells at 6.6 uM after 24 hrs by high throughput fluorescence microscopy relative to control. The method in brief:
as §4

Experiment [13] relates to H4. The experiment in a line: Increase in light chain 3-GFP+ autophagosome vesicle area per cell in human H4 cells at 6.6 uM after 24 hrs by high throughput fluorescence microscopy relative to control. The method in brief: as §3
Experiment [14] concerns H4. The experiment in a line: Increase in light chain 3-GFP+ autophagosome vesicle intensity per cell in human H4 cells at 6.6 uM after 24 hrs by high throughput fluorescence microscopy relative to control. The method in brief:
as §2

For experiment [15], the system named is H4. The experiment in a line: Increase in light chain 3-GFP+ autophagosome vesicle number per cell in human H4 cells at 6.6 uM after 24 hrs by high throughput fluorescence microscopy relative to control. The procedure, abridged:
as §2

For experiment [16], the system named is H4. The experiment in a line: Decrease in FYVE-RFP+ vesicle intensity per cell in human H4 cells after 4 hrs relative to control. On the set-up: concentration or dose not given beside the values. The method in brief: as §1
Experiment [17] has as its system H4. The experiment in a line: Increase in light chain 3-GFP+ autophagosome vesicle number per cell in human H4 cells at 3.3 uM after 24 hrs by high throughput fluorescence microscopy relative to control. The method in brief: (§5)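 H4 cells stably expressing LC3-GFP, seeded in 96-well plates and exposed to compound for 24 h; fixed in 4% paraformaldehyde, nuclei stained with 3 μg/ml DAPI. Automated fluorescence microscopy scored number, size and intensity of LC3-GFP spots; values expressed relative to DMSO-treated wells, rapamycin positive control. Triplicate wells, mean ± SD; experiments repeated three times.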

Experiment [18] deals with H4. Nature of the experiment: Increase in light chain 3-GFP+ autophagosome vesicle area per cell in human H4 cells at 3.3 uM after 24 hrs by high throughput fluorescence microscopy relative to control. The method in brief:
as §5

Experiment [19] concerns H4. The experiment in a line: Decrease in FYVE-RFP+ vesicle intensity per cell in human H4 cells after 2 hrs relative to control. On the set-up: concentration or dose not given beside the values. The method in brief: as §1
For experiment [20], the system named is H4. Nature of the experiment: Decrease in FYVE-RFP+ vesicle intensity per cell in human H4 cells after 8 hrs relative to control. On the set-up: concentration or dose not given beside the values. The method in brief: as §1
Experiment [21] deals with H4. Nature of the experiment: Induction of light chain 3-GFP level in human H4 cells at 3.3 uM after 24 hrs by high throughput fluorescence microscopy relative to control. The procedure, abridged: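 H4 cells stably expressing LC3-GFP, kept in DMEM/10% FBS at 37°C, 5% CO2, were seeded in 96-well plates and exposed to compound for 24 h. Cells were then fixed in 4% paraformaldehyde and stained with 3 μg/ml DAPI. Automated fluorescence microscopy scored the number, size and intensity of LC3-GFP spots. Values are percent of DMSO wells, in triplicate, mean ± SD. Rapamycin served as positive control.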

Experiment [22] relates to H4. The experiment in a line: Increase in light chain 3-GFP+ autophagosome vesicle intensity per cell in human H4 cells at 3.3 uM after 24 hrs by high throughput fluorescence microscopy relative to control. The method in brief:
as §5

Turning to `COC(=O)c1c(C)[nH]c(C)c1C(=O)c1ccccc1Cc1ccccc1`, the Activity with H4 [1] came to 87.62%; with H4 [2] it was 99.43%; in the experiment on H4 [3] it was 161.73%; in the experiment with H4 [4], 18010%; in the experiment with H4 [5] it was 132.45%; in the experiment on H4 [6], 101.34%. Also, the Activity in the experiment on H4 [7] is given as 111.04%; in the experiment with H4 [8], 78.17%; in the experiment with H4 [9], 97.03%; with H4 [10] it was 90.97%; in the experiment on H4 [11], 200.83%.

For the compound `CCCNCC(O)COc1ccccc1C(=O)CCc1ccccc1` (stereo not drawn) [PROPAFENONE], the Activity with H4 [1] turned out to be 62.87%; in the experiment on H4 [2], 114.69%; with H4 [12], 99.88%; in the experiment on H4 [13], 271.21%; in the experiment with H4 [14] it was 385.97%; in the experiment on H4 [6], 114.56%. For the same compound, the Activity with H4 [7] is on record as 113.22%; in the experiment with H4 [8] it was 78.75%; in the experiment with H4 [9], 99.78%; in the experiment on H4 [10] it was 102.73%; in the experiment on H4 [15] it was 210.4%.

As to `COc1cc2c3cc1Oc1c(OC)c(OC)cc4c1[C@@H](Cc1ccc(OC(=O)c5ccc([N+](=O)[O-])cc5)c(c1)Oc1ccc(cc1)C[C@@H]3N(C)CC2)N(C)CC4` [E6 BERBAMINE], the Activity in the experiment on H4 [16] is listed as 54.54%; in the experiment on H4 [17], 389.35%; with H4 [18], 693.82%; with H4 [19], 59.73%; with H4 [6], 100.96%; with H4 [20] it was 58.69%. The Activity in the experiment with H4 [7] is 91.62%; with H4 [9], 96.53%; with H4 [10] it was 93.45%; in the experiment with H4 [21], 131.16%; with H4 [22], 2447.47%.
